Hit rate of the full screen: of about 300,000 compounds, about 1,000 (0.33%) were called active.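 The calls were made as follows: active = inhibition above the mean of all tested compounds plus 3 SD, set per screening campaign (cut at about 45% in these data); inactive = the rest.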 The full list was thinned out, with actives kept by preference.

The assay deals with HCV core protein (residues 1-106) dimerization. Kind of assay: inhibitors of HCV core protein dimerization, primary screen, biochemical, TR-FRET, high-throughput (AID 1899). As to conditions: TR-FRET GST/Flag-core106 dimerization, 1536-well; at 5 µM; hits give high values. In outline: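 test system = GST/Flag-tagged HCV core106 proteins | probe or stimulus = Eu donor and XL665 acceptor anti-tag antibodies | times = compound-protein-antibody incubation 4 h at 22.5 °C | signal = TR-FRET, excitation 340 nm, emission 617 and 671 nm | measure = percent inhibition of core106 dimerization signal | controls = wells lacking GST-core106 and wells with excess unlabelled core106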
(In TR-FRET formats the signal depends on donor and acceptor labels being close together.)
Turning to `COc1ccc2c(CC(=O)OCC(=O)NC(N)=O)coc2c1`, the inhibition (as a rule, the drop in the measured response relative to a control, in per cent) is -9.08% (inactive). In the case of `CC(C)(C)OC(=O)NCCCC1=CC2=CC(=O)C(C)(OC(=O)c3ccco3)C(=O)C2=CO1` (stereo not given) it was 28.9% (inactive); in that of `COc1cccc(OCc2cc(/C=N/NC(=O)c3nc(Cl)c(Cl)c(N)c3Cl)ccc2OC)c1`, 58.9% (active); in that of `O=C(N=C1SC2CS(=O)(=O)CC2N1c1cc(Cl)ccc1Cl)C1CC1` (stereo not given), -2.57% (inactive). Consider `COCCN1C=C2C(=O)C(C)(OC(=O)C3CCCC3)C(=O)C=C2C=C1c1ccsc1` (stereo not given), for which the inhibition is -6.55% (inactive).

Turning to `N#CC1=C(N)Oc2c(sc3ccccc23)C1c1ccco1` (stereo not given), the inhibition was 54.5% (active). In the case of `CCOC(=O)C1(CC2CCCCO2)CCN(Cc2nc(-c3cccs3)oc2C)CC1` (stereo not given) it was -1.21% (inactive); in that of `Cc1cccc(C(=O)OC(C)C(=O)NC2CCCc3ccccc32)c1O` (stereo not given), -6.15% (inactive); in that of `COC(=O)CCCC1=CC2=CC(=O)C(C)(OC(=O)c3cccs3)C(=O)C2=CN1CC(C)C` (stereo not given), 11.6% (inactive).

With `COc1ccc(NC(=O)Cn2ncn3c(cc4ccccc43)c2=O)c(OC)c1OC`, the inhibition is 50.6% (active). With `CN1CCN(C(=O)N2c3ccccc3CCc3ccccc32)CC1` the figure was -2.2% (inactive). With `N#CC1=C(N)Oc2c(ccc3cccnc23)C1c1ccncc1` (stereo not given) the figure was 3.58% (inactive); with `Cc1cc(C)n(CCNC(=O)CC2C(=O)NCCN2Cc2ccc(C)o2)n1` (stereo not given), 2.72% (inactive); with `O=C(CSc1nnc(-c2ccc([N+](=O)[O-])cc2)o1)Nc1ccccn1`, -13.9% (inactive). For `CN(c1ccccc1)c1ccc(/C=c2\s/c(=C(/C#N)C(=O)C(C)(C)C)n(Cc3ccco3)c2=O)cc1`, the inhibition is 63.2% (active). With `CCOc1ccccc1NC(=O)Cn1nnc(C(=O)NCc2cccs2)c1N`, the inhibition is -5.57% (inactive). For `COc1cccc(NC(=O)c2ccccc2N(Cc2ccccc2)S(C)(=O)=O)c1`, the inhibition was 1.86% (inactive). With `COC(=O)c1cc(-c2cccs2)nc2ccccc12` the figure was 3.48% (inactive). Consider `CCOc1ccc(C(=O)Nc2ccncc2)cc1`, for which the inhibition was -4.79% (inactive). `N#C/C(=C\c1ccc(-c2cccc([N+](=O)[O-])c2)o1)C(=O)NCCN1CCOCC1`: the inhibition was -14.4% (inactive).

For the compound `Cc1cc(C)cc(NC(=O)NCc2ccccn2)c1`, the inhibition is -2.74% (inactive). With `O=C(NCC(c1cccs1)N1CCOCC1)c1cc(-c2ccccn2)nc2ccccc12` (stereo not given) the figure was 0.32% (inactive); with `Cc1cc(S(=O)(=O)N2CCOCC2)ccc1OCC(=O)Nc1cccc(C(F)(F)F)c1`, 0.78% (inactive); with `Cc1ccc(NC(=O)c2cc(-c3ccc(C)o3)nc3ccccc23)nc1`, 49.3% (active). Turning to `CCOC(=O)Cn1c(=O)oc2cc(S(=O)(=O)N(C)Cc3ccco3)ccc21`, the inhibition is -1.55% (inactive).

The values above are taken from PubChem BioAssay AID1899 (The Scripps Research Institute Molecular Screening Center, 2009).
